Source: PubChem
Sampled rows, rich in hits. Any-hit rate of the full collection: about 1.3%.
PP5 primary: inhibitors of human protein phosphatase 5 (PP5); purified PP5c, OMFP substrate fluorescence; inhibition, % at 6.7 µM; hit rate 0.18% among 320,000; AID 1987;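 active means inhibition above the campaign's mean inhibition across all tested compounds plus 3 SD, cut at about 9.5% in these data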;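 further: 0% = DMSO only and 100% = 100 µM cantharidin control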
NR2E3 ag-1: activates human photoreceptor nuclear receptor NR2E3; AID 2300; GST-NR2E3/biotin-RetCOR TR-FRET, 1536-well; Q9Y5X4; hit rate 0.12% among 320,000; inhibition of corepressor binding, % at 4.78 µM;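 active means percent inhibition above the cutoff of mean plus 3 SD of all tested compounds, set per screening campaign, cut at about 20% in these data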;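 further: 0% = DMSO wells and 100% = biotin wells as full block of FRET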
Target sequence (Q9Y5X4 whole entry, looked up): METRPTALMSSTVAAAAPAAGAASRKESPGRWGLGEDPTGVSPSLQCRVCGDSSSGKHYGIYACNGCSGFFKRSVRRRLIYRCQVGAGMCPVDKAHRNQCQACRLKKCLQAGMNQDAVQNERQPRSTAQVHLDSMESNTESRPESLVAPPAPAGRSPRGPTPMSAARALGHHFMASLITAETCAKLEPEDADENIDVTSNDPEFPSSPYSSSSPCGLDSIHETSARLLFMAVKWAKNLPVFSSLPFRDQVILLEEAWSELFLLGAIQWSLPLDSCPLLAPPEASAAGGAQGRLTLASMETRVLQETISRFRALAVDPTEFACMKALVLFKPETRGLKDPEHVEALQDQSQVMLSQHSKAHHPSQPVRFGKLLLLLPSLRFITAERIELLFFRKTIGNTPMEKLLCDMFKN
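Format: 1536-well format; test system: GST-NR2E3 and biotin-RetCOR proteins; read-out basis: percent inhibition of TR-FRET ratio; timing: 5 h incubation at 4 °C; detection: time-resolved FRET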
PP1 inh: counter-screen for PP5 inhibitors: inhibitors of human PP1-alpha. P62136. purified PP1alpha, OMFP fluorescence. inhibition, % at 6.7 µM. hit rate 0.9% among 320,000. AID 2235;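 active means inhibition above the mean inhibition of all tested compounds plus 3 SD, computed separately for each screening campaign, cut at about 15% in these data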
NR2E3 ag-2: activates human NR2E3 receptor. hit rate 0.35% among 360,000. CHO-S Gal4-NCOR/VP16-NR2E3 two-hybrid, luciferase. AID 602229. inhibition of corepressor binding, % at 3.98 µM;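 active means inhibition above the mean of all tested compounds plus 3 SD, cut at about 70% in these data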;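 further: 0% = DMSO with NR2E3 transfected cells and 100% = cells lacking NR2E3 construct; higher means lower luciferase signal from less NR2E3 corepressor binding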
The depositor's hits bear a star; . = no result shown.

SMILES | PP5 primary | NR2E3 ag-1 | PP1 inh | NR2E3 ag-2
NC(=O)c1ccsc1NC(=O)CS(=O)(=O)c1ccc(F)cc1 | 0 | 3 | -4 | -45
C#CCOCCOCCOCCNc1nc(N2CCN(C(=O)CCCCCCCCCCNC(=O)[C@H](CO)n3cc(CCCSC)nn3)CC2)nc(N2CCN(C(=O)CCCCCCCCCCNC(=O)[C@H](CCCCN)n3cc(C[C@@H](C)CC)nn3)CC2)n1 | 5 | -1 | 51* | .
Cc1ccc(C(O)c2ncc(-c3ccccc3C(F)(F)F)[nH]2)cc1F (centres undefined) | . | . | . | -9
O=[N+]([O-])c1nn(-c2ccc3c(c2)OCCO3)n(O)c1=Nc1ccc(Cl)cc1 | 2 | 6 | -2 | 86*
CC(C)(C)C1CCC2(CC1)C(C#N)=C(SCC(=O)Nc1ccccc1)NC(=O)C2C#N (centres undefined) | 7 | -5 | 8 | 100*
COc1cc(OC)cc(-c2noc([C@@H]3O[C@H](CO)[C@@H](O)[C@H]3O)n2)c1 | . | . | . | -10
CC(=O)Nc1cc(OC(C)=O)c2nonc2c1OC(C)=O | 8 | 39* | 60* | 13
COc1ccc(C(=O)CSc2nnc(NC(=O)C3CC(=O)N(c4ccccc4)C3)s2)cc1 (centres undefined) | 2 | -2 | 17* | -10
Cc1ccccc1C(=O)c1cccn1CC(=O)N1CCCCC1 | 1 | -1 | -2 | -27
O=C1NC(=Nc2cccc(O)c2)S/C1=C\c1cccc([N+](=O)[O-])c1 | 1 | 5 | 17* | -20
Cc1cc(N/N=C/c2cccc(F)c2)nc(NCc2ccccc2)n1 | 2 | -2 | 9 | -15
N#CCC(=O)Nc1ccc(C(=O)OCC(=O)N2CCCC2=O)cc1 | 0 | 1 | 0 | -7
Cc1ccc(Cl)cc1N1CCN(C(=O)CSc2nnc3n2C(C)(C)Cc2ccccc2-3)CC1 | 3 | 0 | 5 | 87*
COc1ccc(Nc2nnc(Cc3ccc(Cl)cc3)c(=O)[nH]2)c(OC)c1 | 1 | -2 | 0 | 9
COc1ccc(CC(=O)Nc2ccc(-c3nc4cc(C)ccc4o3)c(O)c2)cc1OC | 2 | 2 | 16* | -43
C#CCCc1cscc1/C=[N+](\[O-])c1ccc(C(=O)OCC)cc1 | -2 | 3 | 15* | -25
Cc1cccc(N2C(=O)C(O)=C(C(=O)c3cccs3)C2c2ccc(Cl)cc2)n1 (centres undefined) | 1 | 2 | 17* | 22
COc1ccc2c(c1)C(=NNc1ccc(C(=O)O)cc1)c1cc(OC)ccc1-2 | 3 | -3 | 16* | -20
CCOC(=O)c1cc(C#N)c(N2CCN(C(=O)c3ccccc3)CC2)nc1C(F)(F)F | 2 | 1 | -4 | 9
CC1(C(=O)Nc2cccc3cccnc23)CCN1Cc1ccccc1OC(F)F (centres undefined) | . | . | . | 7
Cc1cc(C(=O)N/N=C/c2cc(N=Nc3ccccc3)ccc2O)n[nH]1 | 1 | -1 | 15* | -7
COc1cccc(-c2nn3c(-c4ccccn4)nnc3s2)c1 | -1 | -3 | 17* | -17
Cc1ccccc1NC(=O)/C=C/c1ccc([N+](=O)[O-])s1 | 0 | 0 | -1 | 85*
CS(=O)(=O)c1ccc(-c2nnc(NC(=O)c3ccc(S(=O)(=O)N4CCCC4)cc3)o2)cc1 | 0 | -1 | 3 | -18
Cc1cccc(C)c1OCC(=O)NCC1CCCO1 (centres undefined) | -1 | 2 | -1 | -23
SMILES | PP5 primary | NR2E3 ag-1 | PP1 inh | NR2E3 ag-2
CCOc1ccc(S(=O)(=O)Nc2ncn[nH]2)cc1 | -1 | -1 | -1 | -22
Cc1cccc(Cn2cc(/C=C/[N+](=O)[O-])c3ccccc32)c1 | 3 | -2 | 17* | 5
CC(=O)Nc1ccc(NC(=O)c2ccc(-c3ccc([N+](=O)[O-])cc3)o2)cc1 | 1 | 5 | 16* | -7
O=S1(=O)Nc2c(ccc3cccnc23)-c2ccccc21 | 3 | -2 | 2 | 102*
COc1ccc(CNc2ncnc3sccc23)cc1OC | 3 | 2 | 1 | 80*
Oc1cccc2ccc(/C=C/c3ccccc3Br)nc12 | 3 | 3 | 16* | -131
O=C(Nc1cc(C(=O)N2CCN(c3ccccc3O)CC2)ccc1Cl)c1cccs1 | 2 | 0 | -2 | 21
O=c1[nH]n2c(=O)c3c([nH]c2c1N=Nc1cccc(Cl)c1)CCC3 | 3 | -4 | 17* | 14
O=c1[nH]nc(-c2ccc[nH]2)[nH]1 | . | . | . | -9
CN1CCN(c2ccc(C(F)(F)F)cc2NC(=O)Nc2ccccc2)CC1 | 3 | 1 | 8 | 13
O=C(Cn1ncc2c3ccccc3n(Cc3ccc(Cl)cc3)c2c1=O)NCCCN1CCCC1=O | 1 | -1 | 2 | -29
